How the values were obtained:
HL-60 = test: Antitumor activity against human HL60 cells; format: functional
How it was run: (§1)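 Tested in the NCI in vitro disease-oriented human tumor cell screen. The endpoints are IC50 (molar concentration giving 50% growth inhibition), TGI (total growth inhibition) and LC50 (50% net cell death). The maximal concentration tested was 100 μM. Subpanel values are means of several individual cell lines.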

K562 = test: Antitumor activity against human K562 cells; format: functional; how it was run: as §1
RPMI-8226 = test: Antitumor activity against human RPMI8226 cells; format: functional; how it was run: as §1
A549 = test: Antitumor activity against human A549 cells; format: functional; how it was run: as §1
EKVX = test: Antitumor activity against human EKVX cells; format: functional; how it was run: as §1
HOP-62 = test: Antitumor activity against human HOP62 cells; format: functional; how it was run: as §1
NCI-H23 = test: Antitumor activity against human NCI-H23 cells; format: functional; how it was run: as §1
NCI-H322M = test: Antitumor activity against human NCI-H322M cells; format: functional; how it was run: as §1
NCI-H460 = test: Antitumor activity against human NCI-H460 cells; format: functional; how it was run: as §1
COLO 205 = test: Antitumor activity against human COLO 205 cells; format: functional; how it was run: as §1
HCT-116 = test: Antitumor activity against human HCT116 cells; format: functional; how it was run: as §1
HCT-15 = test: Antitumor activity against human HCT15 cells; format: functional; how it was run: as §1
KM12 = test: Antitumor activity against human KM12 cells; format: functional; how it was run: as §1
SW-620 = test: Antitumor activity against human SW620 cells; format: functional
How it was run: (§2)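 NCI in vitro disease-oriented tumour cell line screen. Read-outs are IC50 (molar concentration giving 50% growth inhibition), TGI (molar concentration giving total inhibition of net growth) and LC50 (molar concentration giving 50% net cell death). The maximal concentration tested was 100 μM.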

SF-268 = test: Antitumor activity against human SF268 cells; format: functional; how it was run: as §1
SF-295 = test: Antitumor activity against human SF295 cells; format: functional; how it was run: as §1
SNB-19 = test: Antitumor activity against human SNB19 cells; format: functional; how it was run: as §1
SNB-75 = test: Antitumor activity against human SNB75 cells; format: functional; how it was run: as §2
[1] = Antitumor activity against human LOX IMV1 cells; format: functional, cell-based; how it was run: as §1
M14 = test: Antitumor activity against human M14 cells; format: functional; how it was run: as §1
SK-MEL-2 = test: Antitumor activity against human SK-MEL-2 cells; format: functional; how it was run: as §1
SK-MEL-5 = test: Antitumor activity against human SK-MEL-5 cells; format: functional; how it was run: as §1
IGROV-1 = test: Antitumor activity against human IGROV1 cells; format: functional; how it was run: as §1
OVCAR-3 = test: Antitumor activity against human OVCAR-3 cells; format: functional; how it was run: as §1
OVCAR-8 = test: Antitumor activity against human OVCAR8 cells; format: functional; how it was run: as §1
786-0 = test: Antitumor activity against human 786-0 cells; format: functional; how it was run: as §1
CAKI-1 = test: Antitumor activity against human CAKI1 cells; format: functional; how it was run: as §1
UO-31 = test: Antitumor activity against human UO31 cells; format: functional; how it was run: as §2
DU-145 = test: Antitumor activity against human DU145 cells; format: functional; how it was run: as §1
MCF7 = test: Antitumor activity against human MCF7 cells; format: functional; how it was run: as §1
MDA-MB-231 = test: Antitumor activity against human MDA-MB-231 cells; format: functional; how it was run: as §1
Hs-578T = test: Antitumor activity against human HS578T cells; format: functional; how it was run: as §1
MDA-MB-435 = test: Antitumor activity against human MDA-MB-435 cells; format: functional; how it was run: as §1
BT-549 = test: Antitumor activity against human BT549 cells; format: functional; how it was run: as §1
T47D = test: Antitumor activity against human T47D cells; format: functional; how it was run: as §2
[2] = Half life of hydrolysis in deuterated phosphate buffer at pD 7.8; settings: deuterated phosphate buffer, pH 7.8
NCI [3] = test: Antitumor activity against human NCI leukemia cell line panel; format: functional, cell-based; how it was run: as §1
NCI [4] = test: Antitumor activity against human NCI colon cancer cell line panel; format: functional, cell-based; how it was run: as §1
NCI [5] = test: Antitumor activity against NCI human melanoma cell line panel; format: functional, cell-based; how it was run: as §1
HOP-92 = test: Antitumor activity against human HOP92 cells; format: functional; how it was run: as §1
OVCAR-5 = test: Antitumor activity against human OVCAR5 cells; format: functional; how it was run: as §1
[6] = read-out: Log LC50 (the source's name) (converted)

CN(/N=N/c1nc(OCc2ccccc2)c2nc[nH]c2n1)C(=O)N(C)/N=N/c1nc(OCc2ccccc2)c2nc[nH]c2n1
GI50 (HL-60): 63.1 µM
CC50 (HL-60; [6]): > 100 µM
TGI (HL-60; read-out: Log TGI (converted)): > 100 µM
GI50 (K562): 75.9 µM
CC50 (K562; [6]): > 100 µM
TGI (K562; read-out: Log TGI (converted)): > 100 µM
GI50 (RPMI-8226): 38 µM
CC50 (RPMI-8226; [6]): > 100 µM
TGI (RPMI-8226; read-out: Log TGI (converted)): > 100 µM
CC50 (A549; [6]): > 100 µM
TGI (A549; read-out: Log TGI (converted)): > 100 µM
GI50 (EKVX): 38 µM
CC50 (EKVX; [6]): > 100 µM
TGI (EKVX; read-out: Log TGI (converted)): > 100 µM
GI50 (HOP-62): 95.5 µM
LC50 (HOP-62): > 100 µM
TGI (HOP-62; read-out: Log TGI (converted)): > 100 µM
GI50 (NCI-H23): 34.7 µM
LC50 (50% net cell kill) (NCI-H23): > 100 µM
TGI (NCI-H23; read-out: Log TGI (converted)): > 100 µM
GI50 (NCI-H322M): 41.7 µM
CC50 (NCI-H322M; [6]): > 100 µM
TGI (NCI-H322M; read-out: Log TGI (converted)): > 100 µM
GI50 (NCI-H460): 26.3 µM
CC50 (NCI-H460; [6]): > 100 µM
TGI (NCI-H460; read-out: Log TGI (converted)): > 100 µM
GI50 (COLO 205): 37.2 µM
CC50 (COLO 205; [6]): > 100 µM
TGI (COLO 205; read-out: Log TGI (converted)): > 100 µM
GI50 (HCT-116): 35.5 µM
CC50 (HCT-116; [6]): > 100 µM
TGI (HCT-116; read-out: Log TGI (converted)): > 100 µM
GI50 (HCT-15): 35.5 µM
CC50 (HCT-15; [6]): > 100 µM
TGI (HCT-15; read-out: Log TGI (converted)): > 100 µM
GI50 (KM12): 85.1 µM
CC50 (KM12; [6]): > 100 µM
TGI (KM12; read-out: Log TGI (converted)): > 100 µM
GI50 (SW-620): 72.4 µM
CC50 (SW-620; [6]): > 100 µM
TGI (SW-620; read-out: Log TGI (converted)): > 100 µM
GI50 (SF-268): 47.9 µM
CC50 (SF-268; [6]): > 100 µM
TGI (SF-268; read-out: Log TGI (converted)): > 100 µM
GI50 (SF-295): 32.4 µM
CC50 (SF-295; [6]): > 100 µM
TGI (SF-295; read-out: Log TGI (converted)): > 100 µM
GI50 (SNB-19): > 100 µM
LC50 (SNB-19): > 100 µM
TGI (SNB-19; read-out: Log TGI (converted)): > 100 µM
GI50 (SNB-75): > 100 µM
CC50 (SNB-75; [6]): > 100 µM
TGI (SNB-75; read-out: Log TGI (converted)): > 100 µM
GI50 [1]: 37.2 µM
CC50 [1, 6]: > 100 µM
TGI ([1]; read-out: Log TGI (converted)): > 100 µM
GI50 (M14): 70.8 µM
CC50 (M14; [6]): > 100 µM
TGI (M14; read-out: Log TGI (converted)): > 100 µM
GI50 (SK-MEL-2): 64.6 µM
CC50 (SK-MEL-2; [6]): > 100 µM
TGI (SK-MEL-2; read-out: Log TGI (converted)): > 100 µM
GI50 (SK-MEL-5): 20.9 µM
CC50 (SK-MEL-5; [6]): > 100 µM
TGI (SK-MEL-5; read-out: Log TGI (converted)): 61.7 µM
GI50 (IGROV-1): 34.7 µM
CC50 (IGROV-1; [6]): > 100 µM
TGI (IGROV-1; read-out: Log TGI (converted)): > 100 µM
GI50 (OVCAR-3): 34.7 µM
LC50 (OVCAR-3): > 100 µM
TGI (OVCAR-3; read-out: Log TGI (converted)): > 100 µM
GI50 (OVCAR-8): 51.3 µM
LC50 (concentration giving 50% net cell death) (OVCAR-8): > 100 µM
TGI (OVCAR-8; read-out: Log TGI (converted)): > 100 µM
GI50 (786-0): 60.3 µM
LC50 (concentration giving 50% net cell death) (786-0): > 100 µM
TGI (786-0; read-out: Log TGI (converted)): > 100 µM
GI50 (CAKI-1): 17 µM
CC50 (CAKI-1; [6]): > 100 µM
TGI (CAKI-1; read-out: Log TGI (converted)): 63.1 µM
GI50 (UO-31): 36.3 µM
CC50 (UO-31; [6]): > 100 µM
TGI (UO-31; read-out: Log TGI (converted)): > 100 µM
GI50 (DU-145): 38.9 µM
CC50 (DU-145; [6]): > 100 µM
TGI (DU-145; read-out: Log TGI (converted)): > 100 µM
GI50 (MCF7): 42.7 µM
CC50 (MCF7; [6]): > 100 µM
TGI (MCF7; read-out: Log TGI (converted)): > 100 µM
GI50 (MDA-MB-231): 40.7 µM
CC50 (MDA-MB-231; [6]): > 100 µM
TGI (MDA-MB-231; read-out: Log TGI (converted)): > 100 µM
pKP (Hs-578T): >4
GI50 (Hs-578T; Homo sapiens, Hs-578T): 25.1 µM
CC50 (Hs-578T; Homo sapiens, Hs-578T, read-out: Log LC50 (the source's name) (converted)): > 100 µM
TGI (Hs-578T; Homo sapiens, Hs-578T, read-out: Log TGI (converted)): 85.1 µM
GI50 (MDA-MB-435): 49 µM
CC50 (MDA-MB-435; [6]): > 100 µM
TGI (MDA-MB-435; read-out: Log TGI (converted)): > 100 µM
GI50 (BT-549): 36.3 µM
CC50 (BT-549; [6]): > 100 µM
TGI (BT-549; read-out: Log TGI (converted)): > 100 µM
GI50 (T47D): 39.8 µM
CC50 (T47D; [6]): > 100 µM
TGI (T47D; read-out: Log TGI (converted)): > 100 µM
half-life [2]: 7.17 h
IC50 (NCI [3]): 55 µM
TGI (NCI [3]): > 100 µM
CC50 (NCI [3]; read-out: LC50 (the source's name)): > 100 µM
IC50 (NCI [4]): 45 µM
TGI (NCI [4]): > 100 µM
IC50 (NCI [5]): 47 µM
TGI (NCI [5]): 93 µM
GI50 (HOP-92): 30.2 µM
CC50 (HOP-92; [6]): > 100 µM
TGI (HOP-92; read-out: Log TGI (converted)): > 100 µM
GI50 (OVCAR-5): 63.1 µM
CC50 (OVCAR-5; [6]): > 100 µM
TGI (OVCAR-5; read-out: Log TGI (converted)): > 100 µM

— ChEMBL document CHEMBL1149311, “Synthesis and antitumor activity of methyltriazene prodrugs simultaneously releasing DNA-methylating agents and the antiresistance drug O(6)-benzylguanine” (J Med Chem, 2004)
